Rows were chosen to be rich in hits. Some 3.2% of all compounds tested hit in one or more screens of this group.
MEKK2 WT-MEK5: raises or lowers MEK5 binding to wildtype human MEKK2 PB1 domain. Q9Y2U5. bead flow cytometry, Alexa488-MEK5 binding to MEKK2 WT; actives lie on both sides. binding response (% of control), % at 10 µM. actives 1.1% (n = 290,000). AID 1531; in the data active = binding response below about 67% or above about 130%
Apaf1 inhib: human Apaf-1 inhibition. O14727. reconstituted apoptosome caspase-3 activity, DEVD-Rh110 fluorescence. inhibition, % at 20 µM. actives 0.71% (n = 330,000); active = inhibition of at least 40% at 20 µM;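 also: plate controls were DMSO wells for no effect and DEVD-CHO caspase inhibitor wells for full effect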
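System – cell-free apoptosome with Apaf-1, procaspase-3 and caspase-9 · Buffer or medium – pH 7.5 Hepes buffer with CHAPS, BSA, DTT · Also added – cytochrome c with DEVD-Rh110 · Times – 30 min compound preincubation, 50 min activation, room temperature · Technique – Rh110 fluorescence intensity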
Pemphigus Ab inh: inhibitors of pemphigus antibody binding to human desmoglein-3; actives 0.48% (n = 310,000); DSG3-coupled beads, scFv-anti-DSG3-GFP binding, flow cytometry; hits give low values; binding (percent of control), % at 10 µM; P32926; AID 588358;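 active = binding more than 3 SD below its plate's average and above zero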;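 also: hits lower antibody fragment binding to DSG3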
MEKK2mut PB1 HTS: signal of MEK5 binding to mutant human MEKK2 PB1 domain; bead flow cytometry, Alexa488-MEK5 binding to MEKK2 mutant; percent response, % at 10 µM; actives 0.35% (n = 290,000); in the data active = percent response above about 24%, passing the limit was not always enough
MEKK3 PB1 HTS: MEKK3-MEK5 PB1 interaction, increase or decrease; bead-based flow cytometry, Alexa488-MEK5 binding to MEKK3; actives lie on both sides; 0 = blocked by unlabeled MEK5, 100 = vehicle; binding response (% of control), % at 10 µM; Q99759; actives 1.4% (n = 290,000);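 active = binding response more than 3 SD above or below the average of its plate-row segment, actives on both sides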;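 also: Alexa488 bead fluorescence after subtracting the streptavidin-only scavenger bead signal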
Target sequence (Q99759 whole entry, looked up): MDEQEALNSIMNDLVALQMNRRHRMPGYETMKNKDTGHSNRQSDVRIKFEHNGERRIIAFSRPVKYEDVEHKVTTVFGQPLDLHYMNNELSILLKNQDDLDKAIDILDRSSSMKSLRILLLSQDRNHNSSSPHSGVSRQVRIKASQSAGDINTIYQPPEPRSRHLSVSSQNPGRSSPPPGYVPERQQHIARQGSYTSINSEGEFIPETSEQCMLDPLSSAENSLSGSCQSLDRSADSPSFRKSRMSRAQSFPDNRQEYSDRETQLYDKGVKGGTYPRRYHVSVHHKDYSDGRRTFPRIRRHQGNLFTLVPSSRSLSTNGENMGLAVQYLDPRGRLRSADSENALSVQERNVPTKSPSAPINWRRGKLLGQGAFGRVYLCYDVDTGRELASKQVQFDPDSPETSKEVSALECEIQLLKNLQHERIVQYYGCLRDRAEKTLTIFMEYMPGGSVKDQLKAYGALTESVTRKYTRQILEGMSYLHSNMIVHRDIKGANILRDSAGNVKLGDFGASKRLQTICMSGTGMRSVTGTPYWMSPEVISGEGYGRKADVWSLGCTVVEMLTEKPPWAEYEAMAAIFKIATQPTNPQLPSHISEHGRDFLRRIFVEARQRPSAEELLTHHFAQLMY
UBC13 polyUb: human UBC13 polyubiquitination inhibition; actives 0.47% (n = 330,000); UBC13 polyubiquitin chain formation, TR-FRET; inhibition, % at 20 µM; AID 485273; P61088; in the data active = inhibition above about 45%, passing the limit was not always enough
Starred values were filed as active, the others as inactive; . = no result given; [ ] = remark or other dose.

SMILES	MEKK2 WT-MEK5	Apaf1 inhib	Pemphigus Ab inh	MEKK2mut PB1 HTS	MEKK3 PB1 HTS	UBC13 polyUb
COCCCNC(=O)CCn1c(=O)c2ccccc2n(CC(=O)NCCC2=CCCCC2)c1=O	95.0	-1.6	67.7*	-7.0	97.0	5.9
O=[N+]([O-])c1ccccc1S(=O)(=O)N1CCN(Cc2ccc3c(c2)OCO3)CC1	62.0	-4.3	36.8*	-24.0	65.0	-1.3
Nc1ccc2nc(-c3cccc(-c4nc5ccc(N)cc5[nH]4)c3)[nH]c2c1	107.0	13.6	72.8*	4.0	97.0	8.3
CC(=O)Nc1cc(OC(C)=O)c2nonc2c1OC(C)=O	101.0	97.9*	107.5	3.0	100.0	-39.1
CCC(C)NC(=O)Cn1c(COc2ccc(Cl)cc2Cl)nc2ccccc21 (stereo not drawn)	108.0	-6.9	-1.1*	14.0	104.0	-8.8
O=C(Oc1ccc(/C=N/NC(=O)c2ccccc2F)cc1)c1ccccc1	104.0	9.0	111.9	2.0	103.0	-5.0
O=C(O)CCN1C(=O)/C(=C/c2ccc(-c3nc4ccccc4s3)o2)SC1=S	.	8.1	98.4	.	.	-137.6
O=C(Nc1nccs1)c1ccc(N2C(=O)[C@@H]3[C@H](C2=O)[C@H]2C=C[C@@H]3C2)cc1	100.0	-35.2	68.8*	-3.0	98.0	-5.1
CN(C)c1ccc(C2N(c3ccc(F)cc3)C(=O)C3CCCN32)cc1 (stereo not drawn)	18.0*	-2.2	117.3	19.0	92.0	-14.1
Cc1c(N2C(=O)/C(=C3/C(=O)N(C)c4ccccc43)SC2=S)c(=O)n(-c2ccccc2)n1C	98.0	6.4	91.4	4.0	101.0	-54.4
Cc1ccc(N2C(=O)/C(=C/c3cccnc3)SC2=S)cc1	90.0	7.1	88.1*	-2.0	90.0	-13.6
O=C(NCc1ccccc1Cl)C1CCC(=O)N(CC2CCCCC2)C1 (stereo not drawn)	106.0	8.8	101.0	5.0	102.0	-0.3
O=[N+]([O-])c1cccc(/C=C/c2nc[nH]c2[N+](=O)[O-])c1	97.0	-15.5	63.5*	0.0	96.0	-10.1
CN(C)CC/C=C1\c2ccccc2Sc2cc(F)c(Cl)cc21	.	9.1	126.0	.	.	30.6
CC(=O)c1sc(-c2ccccc2)cc1NS(=O)(=O)c1ccccc1	97.0	-19.3	75.3*	-5.0	97.0	-3.2
O=C(Cn1cc(COc2ccc(C(=O)c3ccccc3)cc2)nn1)c1ccc(O)cc1	.	.	98.5	.	.	.
CCN(CC)c1ccc(C(=O)OCc2cc(=O)oc3cc(O)ccc23)cc1	105.0	11.5	85.6*	6.0	105.0	-15.9
Cc1cc(O)c(C(C)C)cc1N=Cc1ccc([N+](=O)[O-])cc1	.	.	96.0	.	.	.
OCCCNCc1ccc(N(c2ccccc2)c2ccccc2)cc1	141.0*	15.1	115.5	33.0*	105.0	13.3
O=C1Nc2cc(C(=O)NCCCN3CCCC3)ccc2S/C1=C/c1ccccc1F	138.0*	18.0	110.2	13.0	103.0	36.2
COc1ccc2cc(OC)c(C(=O)N3CCOCC3)cc2c1	-7.0*	-6.5	93.7	2.0	100.0	16.0
Cc1ccc(-n2nc(C)c3c2C(Br)C(C)(C)CC3=O)nc1 (stereo not drawn)	.	.	103.6	.	.	.
O=C(NC1CCCCC1)c1cc2nc(-c3ccco3)cc(C(F)(F)F)n2n1	96.0	.	103.8	-1.0	93.0	.
CN1CCc2nc(SCc3ccc(Cl)cc3)c(C#N)c(-c3cccs3)c2C1	129.0	83.1*	.	28.0	104.0	-23.1
Cc1ccc(CNC(=O)NC23CC4CC(CC(C4)C2)C3)cc1	99.0	-1.5	79.2	1.0	100.0	1.5
SMILES	MEKK2 WT-MEK5	Apaf1 inhib	Pemphigus Ab inh	MEKK2mut PB1 HTS	MEKK3 PB1 HTS	UBC13 polyUb
Cc1cc(NC(=O)CCCN2C(=O)/C(=C/c3cccs3)SC2=S)no1	88.0	-9.3	15.9*	-4.0	93.0	-14.7
C[C@@H]1CN([C@@H](C)CO)C(=O)c2cccc(NC(=O)c3nc4ccccc4s3)c2O[C@@H]1CN(C)CC1CC1	.	32.8	91.4	.	.	30.3
C#Cc1cccc(N2C(=O)C3C4C=CC(C3C2=O)C2C(=O)N(c3cccc(C#C)c3)C(=O)C42)c1 (stereo not drawn)	.	.	94.6	.	.	.
N#CC1(NC(=O)COC(=O)Cn2[nH]c(=O)c3ccccc3c2=O)CCCCC1	.	-6.8	96.0	.	.	-0.9
Cc1cccc(CCNC(=O)CNS(=O)(=O)c2ccc3nc(C)sc3c2)c1	98.0	-2.3	.	2.0	98.0	0.8
Oc1oc(-c2cccc3ccccc23)nc1/C=N/c1nccs1	104.0	11.8	95.8	1.0	130.0*	-25.1
CCOC(=O)CSC1=N/C(=C\c2cccnc2)C(=O)N1c1ccc(OC)cc1	94.0	2.6	100.2	-2.0	94.0	1.8
CCCCn1c(N)c(N(CC(C)C)C(=O)CC2OC(=O)c3ccccc32)c(=O)[nH]c1=O (stereo not drawn)	.	-0.1	103.5	.	.	-2.6
CCCNC(=O)OC[C@H]1O[C@H](CCO/N=C(\C)CCN2CCc3nc(-c4ccccc4)c(-c4ccccc4)cc3C2)C=C[C@@H]1Oc1ccc(OC)cc1	112.0	52.8*	.	1.0	107.0	29.5
O=C(COC(=O)CN1C(=O)C2CCCCC2C1=O)NCc1ccc(Cl)cc1Cl (stereo not drawn)	.	23.1	.	.	.	7.9
COc1ccc(C(=O)NCc2c(C)nn(Cc3ccccc3)c2C)cc1S(=O)(=O)N1CCOCC1	.	-2.7	107.2	.	.	3.6
c1cc(N2CCCC2)ccc1C(c1nnnn1C1CCCCC1)N1CCOCC1 (stereo not drawn)	-5.0*	16.8	107.3	2.0	96.0	-0.1
COc1ccc(CCC2(C)OCC(CCCCO)O2)cc1 (stereo not drawn)	.	.	92.2	.	.	.
O=C(COC(=O)/C=C/c1ccc(Br)o1)Nc1ccc2[nH]c(=O)[nH]c2c1	.	0.8	56.7*	.	.	3.3
COc1ccc(C(C)NC(=O)Cc2cccs2)cc1OC (stereo not drawn)	104.0	-2.5	108.3	3.0	101.0	-4.0
C1=CC2c3ccccc3NC(c3ccncc3)C2C1 (stereo not drawn)	78.0	49.4*	.	-8.0	87.0	-20.3
O=C(O)C1Nc2c(O)cc(Cl)c([N+](=O)[O-])c2C2C=CCC12 (stereo not drawn)	87.0	28.7	65.7*	-3.0	94.0	37.7
CCCN(CCC)CCCNC(=S)Nc1ccc2nc(N3CCCC3)cc(C)c2c1	156.0*	-2.8	84.4	43.0	106.0	9.2
COc1cc(Sc2ccc(C)cc2)c(OC)cc1N	73.0	17.8	80.1*	-8.0	72.0	-12.2
CC1CCCC(NCC(O)COC(c2ccc(F)cc2)c2ccc(F)cc2)C1C (stereo not drawn)	143.0*	11.3	89.3	7.0	101.0	14.9
CC(=O)c1cccc(NC(=O)Cn2cnc(S(=O)(=O)N3CCC(C)CC3)c2)c1	98.0	8.1	82.4*	0.0	98.0	-12.7
CCOC(=O)c1sc(Nc2ccc(Br)cc2)nc1C	-4.0*	14.2	.	5.0	107.0	24.0
Cc1ccccc1C(OCC(O)CN1CCN(CCO)CC1)c1ccccc1 (stereo not drawn)	103.0	-2.8	104.4	9.0	101.0	4.8
CN(C)CCCNS(=O)(=O)c1ccc(N2CCC(c3ccc(Cl)cc3)=N2)cc1	162.0*	73.4*	.	22.0	99.0	55.2*
COc1ccccc1NC(=O)Cn1nnc(-c2ccccc2NS(=O)(=O)c2ccccc2)n1	106.0	-5.3	132.2	-1.0	105.0	11.5
Cc1sc(NC(=O)CSc2nnc3scc(-c4ccccc4)n23)c(C#N)c1C	103.0	-19.2	84.2*	4.0	106.0	12.5

Screening data: PubChem, several laboratories
